Measured values from different studies.
Protocols differ between the studies behind these lines.
Effect on: metabolic stability

| Compound | system | setting | quantity | value |
| --- | --- | --- | --- | --- |
| Cc1ccc(F)c2cc(C(=O)N[C@@H]3CCC[C@H](N4CCOCC4)C3)[nH]c12 | mouse, hepatocytes | 0.5 µM, 1 h | scaled CLint | 2170 mL/min/kg |
| N#Cc1ccccc1-c1nc(N2CCC(c3ccccn3)C2)c2ccccc2n1 (centres unmarked) | mouse, liver microsomes | – | microsomal CLint | 717 µL/min/mg |
| CN[C@@H]1CCCN(c2ccc(Nc3cc(NC4CC4)n4ncc(C#N)c4n3)cc2NC(C)=O)C1 | male CD-1 mouse, hepatocytes | 1 µM, serum-free | scaled CLint | 162 mL/min/kg |
| Cc1cc(Cl)c(Cl)cc1NC(=O)c1cc([N+](=O)[O-])c(N2CCNCC2)cc1Cl | CD-1 mouse, liver microsomes | 1 µM, 1 h, pH 7.4 | scaled CLint | 25 mL/min/kg |
| c1ccc(-c2nc(NCc3nccs3)c3ccccc3n2)nc1 | mouse, liver microsomes | – | microsomal CLint | 224 µL/min/mg |
| CO[C@@H](C[C@H]1C(C)=CC[C@@H]2[C@]3(C)C[C@H](O[C@@H]4O[C@@H](C)[C@H](OC(=O)c5cccc(O)c5)[C@@H](O[C@@H]5O[C@H](CO)[C@@H](O)[C@H](O)[C@H]5NC(C)=O)[C@H]4O)[C@@H](O)C(C)(C)[C@H]3CC[C@]21C)[C@H](N)C(=O)O | mouse, hepatocytes | 1 µM | hepatocyte CLint | 4.69 µL/min/10⁶ cells |
| O=C(Nc1cncc(-c2nc3ccccc3s2)c1)c1cc([N+](=O)[O-])c(N2CCNCC2)cc1Cl | CD-1 mouse, liver microsomes | 1 µM, 1 h, pH 7.4 | scaled CLint | 10 mL/min/kg |
| CC(=O)Nc1cc(Nc2cc(NC3CC3)n3ncc(C#N)c3n2)ccc1N1CCC[C@H](O)C1 | male CD-1 mouse, hepatocytes | 1 µM, serum-free | scaled CLint | 511 mL/min/kg |
| O=C(Nc1ccc(Cl)c(Cl)c1)c1ccc(N2CCNCC2)c([N+](=O)[O-])c1 | CD-1 mouse, liver microsomes | 1 µM, 1 h, pH 7.4 | scaled CLint | 12 mL/min/kg |
| c1ccc(-c2nc(Nc3ccn4nccc4c3)c3ccccc3n2)nc1 | mouse, liver microsomes | – | microsomal CLint | 325 µL/min/mg |
| CC(=O)N(C)C1CCN(c2cc(F)cc(NC(=O)c3cc4c(F)ccc(C)c4[nH]3)c2)C1 (centres unmarked) | mouse, hepatocytes | 0.5 µM, 1 h | scaled CLint | 239 mL/min/kg |
